# Calls of active or inactive are those of the source. The calls are words filed in the database; no cut-off is given here.
# Columns and labels:
# [1] = Half life in RPMI media at 10 uM by HPLC analysis; assay type: physicochemical
# In short: (§1)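 Compound added from DMSO stock to pre-heated RPMI 1640 (1.8 mL) plus 0.2 mL human AB male serum or FBS, or to 2 mL RPMI alone, at final 1 or 10 μM. Samples analysed by HPLC at pH 9.5 (formic acid/ammonia in acetonitrile/water), with conversion taken from the substrate/internal standard peak ratio. Run in triplicate; half-lives ± SD.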
# [2] = Half life in RPMI media at 10 uM by HPLC analysis in presence of fetal bovine serum; assay type: ADME; details: cattle; in short: as §1
# [3] = Half life in RPMI media at 10 uM by HPLC analysis in presence of human blood serum; assay type: ADME; in short: as §1
# [4] = Selectivity ratio of IC50 for MEF to IC50 for human Jurkat T cells; assay type: cell-based; details: mouse (MEF) and human (Jurkat T cells), read-out: Ratio IC50
# [5] = Selectivity ratio of IC50 for MEF to IC50 for human SK-MEL-2 cells; assay type: cell-based; details: mouse (MEF) and human (SK-MEL-2 cells), MEF and SK-MEL-2 cells; read-out: Ratio IC50
# [6] = system: MEF; assay: Antiproliferative activity against MEF after 72 hrs by MTT assay; assay type: cell-based; details: Mus musculus
# [7] = Selectivity ratio of IC50 for MEF to IC50 for human HeLa cells; assay type: cell-based; details: mouse (MEF) and human (HeLa cells), read-out: Ratio IC50
# [8] = system: SK-MEL-2; assay: Antiproliferative activity against human SK-MEL-2 cells after 72 hrs by MTT assay in presence of 5% FBS; assay type: functional, cell-based; details: SK-MEL-2, 72 h
# In short: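 SK-MEL2 grown with reduced serum (5% FBS) to slow proliferation. Compounds added in DMSO (0.1% final), followed by a 72 h MTT proliferation assay.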
# [9] = Dissociation constant, pKa of the compound; assay type: physicochemical
# [10] = species: Oryctolagus cuniculus; assay: Inhibition of cap-independent HCV-IRES-induced translation in rabbit reticulocyte lysate at 500 nM after 1.5 hrs by luciferase reporter gene assay; assay type: functional
# In short: (§2)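 Capped bicistronic reporter mRNA: cap-dependent firefly luciferase first cistron, HCV IRES-driven Renilla second cistron. Transcribed in vitro with SP6 from the BamHI-linearised plasmid. 200 ng RNA translated in rabbit reticulocyte lysate with 70 mM KCl, 2 mM DTT, RNasin and compound in DMSO (5% v/v final), 30 °C for 1.5 h. Dual luciferase readout. Duplicates, 4 independent assays, mean IC50 by curve fit.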
# [11] = Binding affinity to eIF4A1/2 in rabbit reticulocyte lysate assessed as inhibition of cap-dependent translation after 1.5 hrs by dual luciferase reporter gene assay; set-up: species or system Oryctolagus cuniculus; in short: as §2
# [12] = system: Jurkat; assay: Antiproliferative activity against human Jurkat T cells up to 10^4 nM after 72 hrs by MTT assay; assay type: functional, cell-based
# In short: (§3)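 HeLa and SK-MEL2 grown in DMEM, Jurkat in RPMI 1640, each with 10% FBS and penicillin-streptomycin, at 37 °C and 5% CO2. Adherent cells seeded at 2000/well and left to recover overnight; Jurkat seeded at 5000/well with no recovery. Compound added in DMSO (0.1% final), then 72 h incubation and MTT readout.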
# [13] = system: SK-MEL-2; assay: Antiproliferative activity against human SK-MEL-2 cells after 72 hrs by MTT assay in presence of 10% FBS; assay type: functional, cell-based; details: SK-MEL-2, 72 h; in short: as §3
# [14] = system: HeLa; assay: Antiproliferative activity against human HeLa cells after 72 hrs by MTT assay; assay type: functional, cell-based; in short: as §3
# [15] = system: SK-MEL-2; assay: Selectivity ratio of IC50 for human SK-MEL-2 cells in presence of 10% FBS to IC50 for human SK-MEL-2 cells in presence of 5% FBS; assay type: functional
# [16] = Antiproliferative activity against human Jurkat T cells after 72 hrs by MTT assay; assay type: functional, cell-based; in short: as §3
# [17] = system: SK-MEL-2; assay: Antiproliferative activity against human SK-MEL-2 cells up to 10^4 nM after 72 hrs by MTT assay in presence of 10% FBS; assay type: functional, cell-based; in short: as §3
# [18] = system: HeLa; assay: Antiproliferative activity against human HeLa cells up to 500 nM after 72 hrs by MTT assay; assay type: functional, cell-based; in short: as §3
# [19] = system: Jurkat; assay: Immunosuppressive activity in human Jurkat T cells assessed as inhibition of IL-2 transcription; assay type: functional, cell-based
# [20] = Antiproliferative activity against BAEC assessed as DNA synthesis level after 24 hrs by thymidine incorporation assay; details: Bos taurus
# In short: (§4)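 Cells kept at 37 °C, 5% CO2 with penicillin-streptomycin and 10% FBS. Adherent lines seeded at 2000 cells/well and left to recover overnight; Jurkat seeded at 5000 cells/well with no recovery period. Compound added in DMSO (0.1% final, vehicle-only control) at 0.001–100 nM over 10 wells. DNA synthesis read out after 24 h. Mean IC50 from at least 3 independent assays.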
# [21] = system: HaCaT; assay: Antiproliferative activity against human HaCaT cells assessed as DNA synthesis level after 24 hrs by thymidine incorporation assay; assay type: functional, cell-based; in short: as §4
# [22] = system: RKO; assay: Antiproliferative activity against human RKO cells assessed as DNA synthesis level after 24 hrs by thymidine incorporation assay; assay type: functional, cell-based; in short: as §4
# [23] = system: HeLa; assay: Antiproliferative activity against human HeLa cells assessed as DNA synthesis level after 24 hrs by thymidine incorporation assay; assay type: functional, cell-based; in short: as §4
# [24] = species: Oryctolagus cuniculus; assay: Binding affinity to eIF4A1/2 in rabbit reticulocyte lysate assessed as cap-dependent translation at 500 nM after 1.5 hrs by dual luciferase reporter gene assay relative to control
# In short: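 Rabbit reticulocyte lysate translating the cap-dependent/HCV IRES dual-luciferase mRNA, with compound at 500 nM in DMSO (5% v/v final), 30 °C for 1.5 h. Cap-dependent luciferase expressed as % translation relative to DMSO control.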
# [25] = species: Oryctolagus cuniculus; assay: Binding affinity to eIF4A1/2 in rabbit reticulocyte lysate assessed as inhibition of cap-dependent translation up to 500 nM after 1.5 hrs by dual luciferase reporter gene assay; in short: as §2
# [26] = system: SK-MEL-2; assay: Selectivity ratio of IC50 for human SK-MEL-2 cells in presence of 5% FBS to IC50 for human SK-MEL-2 cells in presence of 10% FBS; assay type: functional
# [27] = Antiproliferative activity against human Jurkat T cells assessed as DNA synthesis level after 24 hrs by thymidine incorporation assay; assay type: functional, cell-based; in short: as §4
smiles,measurement,setting,value
CC(/C=C/C(C)=C/[C@@H]1Cc2nc(cs2)CCCCC(=O)O[C@@H](C)C/C(C)=C/C=C\C(=O)O1)=C\CN1CCOCC1,t1/2,[1],0.89 h
same,t1/2,[2],9.23 h
same,t1/2,[3],17.8 h
same,selectivity ratio,[4],5
same,selectivity ratio,[5],5
same,IC50,[6],> 2000 nM
same,selectivity ratio,[7],5
same,IC50,[8],157 nM
same,pKa,[9],8.36
same,inhibition,[10],inactive
same,IC50,[11],72.2 nM
same,Activity,[12],inactive
same,IC50,[13],320 nM
same,IC50,[14],430 nM
same,Ratio IC50,[15],2
COCCC/C=C/C(C)=C/[C@@H]1Cc2nc(cs2)CCCCC(=O)O[C@@H](C)C/C(C)=C/C#CC(=O)O1,inhibition,[10],inactive
same,IC50,[16],> 10000 nM
same,Activity,[17],inactive
same,Activity,[18],inactive
CC(/C=C/CCCN(C)C)=C\[C@@H]1Cc2nc(cs2)[C@@H](C)C[C@@H](NC(=O)OC(C)(C)C)CC(=O)O[C@@H](C)C/C(C)=C/C=C\C(=O)O1,IC50,[19],330 nM
same,IC50,[20],> 20 nM
same,IC50,[21],> 100 nM
CC(/C=C/CCCO)=C\[C@@H]1Cc2nc(cs2)[C@@H](C)C[C@@H](NC(=O)OC(C)(C)C)CC(=O)O[C@@H](C)C/C(C)=C/C=C\C(=O)O1,IC50,[19],> 1000 nM
C/C(Br)=C\[C@@H]1Cc2nc(cs2)CCCCC(=O)O[C@@H](C)C/C(C)=C/C#CC(=O)O1,inhibition,[10],inactive
same,Activity,[12],inactive
same,Activity,[17],inactive
same,Activity,[18],inactive
COCCC/C=C/C(C)=C/[C@@H]1Cc2nc(cs2)[C@@H](C)C[C@@H](NC(=O)OC(C)(C)C)CC(=O)O[C@@H](C)C/C(C)=C/C#CC(=O)O1,IC50,[19],55 nM
same,IC50,[20],> 20 nM
same,IC50,[21],> 100 nM
same,IC50,[22],> 100 nM
same,IC50,[23],> 100 nM
CC(/C=C/C=C/CO)=C\[C@@H]1Cc2nc(cs2)CCCCC(=O)O[C@@H](C)C/C(C)=C/C#CC(=O)O1,inhibition,[10],inactive
same,Activity,[12],inactive
same,Activity,[17],inactive
same,Activity,[18],inactive
CC(/C=C/C(C)=C/[C@@H]1Cc2nc(cs2)CCCCC(=O)O[C@@H](C)C/C(C)=C/C=C/C(=O)O1)=C\CN(C)C,Activity,[24],80%
same,inhibition,[10],inactive
same,IC50,[11],> 500 nM
same,IC50,[16],> 10000 nM
same,IC50,[13],950 nM
same,IC50,[14],860 nM
CC(/C=C/CCCO)=C\[C@@H]1Cc2nc(cs2)CCCCC(=O)O[C@@H](C)C/C(C)=C/C=C\C(=O)O1,inhibition,[10],inactive
same,inhibition,[25],inactive
same,IC50,[16],> 5000 nM
same,IC50,[13],> 5000 nM
same,Activity,[18],inactive
CC(Br)=C[C@@H]1Cc2nc(cs2)CCCCC(=O)O[C@@H](C)C/C(C)=C/C=C\C(=O)O1,inhibition,[10],inactive
same,inhibition,[25],inactive
same,IC50,[16],> 10000 nM
same,IC50,[13],> 10000 nM
same,Activity,[18],inactive
CC(/C=C/CCCO)=C\[C@@H]1Cc2nc(cs2)CCCCC(=O)O[C@@H](C)C/C(C)=C/C#CC(=O)O1,inhibition,[10],inactive
same,Activity,[12],inactive
same,Activity,[17],inactive
same,Activity,[18],inactive
CC(/C=C/C(C)=C/[C@@H]1Cc2nc(cs2)CCCCC(=O)O[C@@H](C)C/C(C)=C/C=C\C(=O)O1)=C\CN1CCCC1,t1/2,[1],3.87 h
same,t1/2,[2],14.8 h
same,t1/2,[3],11.7 h
same,selectivity ratio,[4],4
same,selectivity ratio,[5],4
same,IC50,[6],> 100 nM
same,selectivity ratio,[7],4
same,IC50,[8],154 nM
same,pKa,[9],11
same,Ratio IC50,[26],6
same,inhibition,[10],inactive
same,IC50,[11],54.8 nM
same,IC50,[16],25 nM
same,IC50,[13],27 nM
same,IC50,[14],23 nM
CC(/C=C/C(C)=C/[C@@H]1Cc2nc(cs2)[C@@H](C)C[C@@H](NC(=O)c2ccccc2)CC(=O)O[C@@H](C)C/C(C)=C/C=C\C(=O)O1)=C\CN(C)C,IC50,[19],15 nM
same,IC50,[20],12.8 nM
same,IC50,[27],11.6 nM
same,IC50,[21],3.4 nM
same,IC50,[22],4.2 nM
same,IC50,[23],16.1 nM
